In the RNAGym collection of RNA variant scans (doi:10.1126/science.aae0568):
Variants at the floor of the assay were thinned out.

B1: tRNA (parent)
chain: GUUCCGUUGGCGUAAUGGUAACGCGUCUCCCUCCUAAGGAGAAGACUGCGGGUUCGAGUCCCGUACGGAACG

Variants of: B1
Assay: yeast fitness relative to wild type (ratio to wild type); higher = fitter; tRNA-Arg(CCU), competitive growth, 37 C, YPD
Method in brief: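 For this measurement, the tRNA-Arg(CCU) gene was varied by chemical synthesis at a 3% per-site mutation rate across 69 sites, and each variant was placed at the native genomic locus in Saccharomyces cerevisiae. The pooled strains went through a 24-hour competition in YPD at 37°C in six parallel replicates, with amplicons from start and end populations read by 100-nucleotide paired-end sequencing. Darwinian fitness relative to wild type followed from the change in each genotype's frequency. Genotypes needed ≥ 100 starting reads, and estimates < 0.5 were set to 0.5.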

GUUCGGUUGGCGUCAUGGUAACGCGUCUCCCUCCUAGGGAGAAGACUGCGGGUUCGAGUCCGGUACGGUACG [C5G A14C A37G C62G A69U] and GUUCGGUUGGCGUCAUGGUGACGCGUCUACGUCCUAAGGAGAAGACUGCGGGUACGAGUCCCGUACGGAACG [C5G A14C A20G C29A C31G U54A] cannot be ordered by yeast fitness: at most 0.5 for the first, at most 0.5 for the second.

Going from GUUCAGUUGGCGUAAUGGUAACGCGUCUCCCUCCUAAGGAGAAGACUGCGGGUUCGAGUCCCGAACGGAACG [C5A U64A] to GUUCAGUUGGCGUAAUGGUAACGCGUCUCCCUCCUAAGGAGAAGACUGCGGGUUCGAGUCCCGCACGGAACG [C5A U64C], the yeast fitness rises from 0.766 to 0.96.

Compared with GUUCAGUUGGCGUAAUGGUAACGCGUCUCCCGCCUAAGGAGAAGACUGCGGGUUCGAGUCCCGUACGGAACG [C5A U32G], GUUCGGUUGGCGUCAUGGUAACGCGUCUACGUCCUAAGGAGAAGACUGCGGGUUCGAGUCCCGUCCGGAACG [C5G A14C C29A C31G A65C] is lower in yeast fitness: 0.584 for the first, at most 0.5 for the second.

GUUCGGUUGGCGUCAUGGUAACGCGUCUCCGUCCUAAGGAGAAGACUGCGGGUUCAAGUCCCGUACGGAUCG [C5G A14C C31G G56A A70U] and GUUCAGUUGGCGUAAUGGUAACGCGUCGCGCUCCUAAGGCGUAGACUGCGGGUUCGAGUCCCGUACGGAACG [C5A U28G C30G A40C A42U] cannot be ordered by yeast fitness: at most 0.5 for the first, at most 0.5 for the second.

Compared with GUUCAGUUGGCGUAAUGGUAACGCGUCUCCCUCCGAAGGAGAAGACUGCGGGUUCGAGUUCGGUACGGAGCG [C5A U35G C60U C62G A70G], GUUCAGUUGGCGUAAUGGUAACGCGUCUCCCUCCUAAGGAGAAGACUGCGGGUACGAGUCCCGUACGGAACG [C5A U54A] is higher in yeast fitness: at most 0.5 for the first, 0.699 for the second.

First: GUUCAGUUGGCGUAAUGGUAACGCGUCUCCCUCCCAAGGAGAAAACUCCGGGUUGGAGUCCCGUAUGGAUCG [C5A U35C G44A G48C C55G C66U A70U]
Second: GUUCAGUUGGCGUAAUGGUAACGCGUCUCCCUCCGAAGGAGCAGACUGCGGGUUCGAGUCCCGUACGGCACG [C5A U35G A42C A69C]
The yeast fitness of the first is lower: 0.558 for the first, 0.588 for the second.

First: GUUCGGUUGGCGUCAUGGUAACGCGUCUCCCUCCUAGGGAGAAGACUGCGGGUUCGAGUCCCGUACGGAACG [C5G A14C A37G]
Second: GUUCGGUUGGCGUCAUGAUAACGCGUCUCCCUCCUAAGGAGAGGCUUGCGGGUUCGAGUCCCGUACGGAACG [C5G A14C G18A A43G A45C C46U]
The yeast fitness of the first is lower: at most 0.5 for the first, 0.579 for the second.

Compared with GUUCAGUUGGCGUAAUGGUAACGCGUCUCCCUCCUAAGGAGAAGACUGCGGGUCCGAGUCUUGUACGGUACG [C5A U54C C61U C62U A69U], GUUCAGUUGGCGUAAUGGUAACGCGUCUCCCCCCUCAGGAGAAGACUGCGAGUUCGAGUCCCGUACGGAACG [C5A U32C A36C G51A] is higher in yeast fitness: 0.546 for the first, 0.59 for the second.

Compared with GUUCAGUUGGCGUAAUGGUAACGCGUCUCCCUCCCUAGGAGAAGACUGCGGGUUCGAGUCCCGUACGGAACG [C5A U35C A36U], GUUCGGUUGGCGUCAUGGUAACCCGUCUCCCUUCUAAAGAGAAGACUGCGGGUUCGACUCCCGUACGGAGCG [C5G A14C G23C C33U G38A G58C A70G] is lower in yeast fitness: 0.57 for the first, at most 0.5 for the second.

GUUCAGUUGGCGUAAUGGUAACGCGUCUCCCUCCGAAGGAGAAGACUGCGGGUUCGAGUGCCGUACGGAACG [C5A U35G C60G] and GUUCGGUUGGCGUCAUGAUAACGCGUCUCCCUCCUAAGGAGAGGCUUGCGGGUUCGGGUCCCGUACGGAACG [C5G A14C G18A A43G A45C C46U A57G] cannot be ordered by yeast fitness: at most 0.5 for the first, at most 0.5 for the second.

GUUCAGUUGGCGUAAUGGUAACGCGUCUCCCUCCCAAGGAGAAAACUCCGGGUUGGAGUCCCGUACGGACCG [C5A U35C G44A G48C C55G A70C] and GUUCAGUUGGCGUAAUGGUAACGCGUCUCCCUCCUAAGGAGAAGACUGCGGGUUCGAGACCCGUAAGGAACG [C5A U59A C66A] cannot be ordered by yeast fitness: at most 0.5 for the first, at most 0.5 for the second.

Going from GUUCGGUUGGCGUCAUGAUAACGCGUCUCCCUCCUAAGGAGAGGCUUGCGGGUUCGAGUCCCGUACGGCACG [C5G A14C G18A A43G A45C C46U A69C] to GUUCAGUUGGCGUAAUGGUAACGCGUCUCCCUCCUAAGGAGAAGACCGCGGGUUCGAGUCCCGUACGGAGCG [C5A U47C A70G], the yeast fitness rises from at most 0.5 to 0.705.

GUUCAGUUGGCGUAAUGGUAACGCGUCUCCCUCCCAAGGAGAAAACUCCGGGUUAGAGUCCCGUACGGAACG [C5A U35C G44A G48C C55A] and GUUCAGUUGGCGUAAUGGUAACGCGUCUCCCUCCCAAGGAGAAAACUCCGGGUUGGAGUCCCGUACGGAACG [C5A U35C G44A G48C C55G] cannot be ordered by yeast fitness: at most 0.5 for the first, at most 0.5 for the second.

Compared with GUUCAGUUGGCGUAAUGGUAACGCGUCUCCCUCCCAAGGAGAAGACUGCGGGUUCGAGUCCCGUAUGGAACG [C5A U35C C66U], GUUCAGUUGGCGUAAUGGUAACGCGUCUCCCUCCGAAGGAGAAGACCGCGGGUUCGAGUCGCGUACGGAACG [C5A U35G U47C C61G] is lower in yeast fitness: 0.579 for the first, at most 0.5 for the second.

Going from GUUCGGUUGGCGUCAUGGUAACGCGUCUUCCUGCUAAGGAGAAGACUGCGGGUUCGAGUCCCGUACGGAACG [C5G A14C C29U C33G] to GUUCAGUUGGCGUAAUGGUAACGCGUCUCCCUCCUAAGGAGAAGACCGCGGGUUCGAGUCCCGUACGGAACG [C5A U47C], the yeast fitness rises from at most 0.5 to 0.85.

Going from GUUCAGUUGGCGUAAUGGUAACGCGUCUCCCGCCUAAGGAGAAGACUGCGGGUUUGAGUCCCGUACGGAACG [C5A U32G C55U] to GUUCAGUUGGCGUAAUGGUAACGCGUCUCCCUCCCAAGGAGAAGACUGCGGGUUCGAGUCCCGUACGGAACG [C5A U35C], the yeast fitness rises from at most 0.5 to 0.869.

Going from GUUCAGUUGGCGUAAUGGUAACGCGUCUCCCUCCUAAGGAGAAGACUGCGGGUUCGAGCCCCGUACGGAACG [C5A U59C] to GUUCAGUUGGCGUAAUGGUAACGCGUCUCCCUCCUAAGGAGAAGACUGCGGGUUCGAGGCCCGUACGGAACG [C5A U59G], the yeast fitness falls from 0.807 to 0.746.

GUUCAGUUGGCGUAAUGGUAACGCGUCGCCCUCCUAAGGAGAAGACUGCGGGUUCGAGUCCCGUAUGGAACG [C5A U28G C66U] and GUUCAGUUGGCGUAAUGGUAACGCGUCUCCCUCCUAAGGAGAAGACUGCGGGGUCGAGUACCGUACGGAACG [C5A U53G C60A] cannot be ordered by yeast fitness: at most 0.5 for the first, at most 0.5 for the second.

First: GUUCGGUUGGCGUCAUGAUAGCGCGUCUCCCUCCUUAGGAGAAGUCUGCGGGUUCGAGUCCCGUACGGAACG [C5G A14C G18A A21G A36U A45U]
Second: GUUCGGUUGGCGUCAUGGUAACGCGUCUACGUCCUAAGGAGAAGACUGCGGGUACGAGUCCCGUACGGAUCG [C5G A14C C29A C31G U54A A70U]
The yeast fitness of the first is lower: at most 0.5 for the first, 0.545 for the second.
